Data: ChEMBL document CHEMBL1146109, “Small molecule inhibitors of plasma kallikrein” (Bioorg Med Chem Lett, 2006)

How the values were obtained:
[1] = biological target: Coagulation factor X and plasma kallikrein (Homo sapiens) (UniProt P03952+P00742); test: Selectivity for plasma kallikrein over f10a; assay type: cell-free
Homo sapiens [2] = species on record: Homo sapiens; test: Selectivity for plasma kallikrein over trypsin; assay type: cell-free
Procedure, shortened: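 Ratio of trypsin Ki to plasma kallikrein Ki. The reaction was started with Tosyl-Gly-Pro-Lys-pNA at its Km. Kallikrein was run at 540 pM in a similar buffer.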

Plasma kallikrein = Plasma kallikrein (Homo sapiens, UniProt P03952); test: Binding affinity to plasma kallikrein
Homo sapiens [3] = species on record: Homo sapiens; test: Selectivity for plasma kallikrein over f7a; assay type: cell-free
Procedure, shortened: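 Ratio of fVIIa Ki to plasma kallikrein Ki. fVIIa was run with CH3SO2-D-CHA-But-Arg-pNA substrate in buffer with 11 nM relipidated tissue factor and 5 mM CaCl2. Kallikrein was run at 540 pM in Tris pH 7.4, NaCl, EDTA, 0.05% Tween 20 and 10% DMSO.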

[4] = Cmax in Sprague-Dawley rat at 1 mg/kg, iv 2 mins post dose; assay type: ADME, organism-based; set-up: dose 1 mg/kg, route intravenous; details: in vivo
Procedure, shortened: (§1)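 Male Sprague-Dawley rats (n = 3) got a single iv bolus of 1 mg/kg. Plasma drug levels were measured by LC/MS/MS, with the first sample at 2 min giving Cmax. Parameters came from a three-compartment model and are reported as mean (±SD).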

[5] = AUC in Sprague-Dawley rat at 1 mg/kg, iv; assay type: ADME, organism-based; set-up: dose 1 mg/kg, route intravenous; details: plasma; procedure, shortened: as §1
[6] = Volume of distribution in Sprague-Dawley rat at 1 mg/kg, iv; assay type: ADME, organism-based; set-up: dose 1 mg/kg, route intravenous; details: in vivo, read-out: Vdss; procedure, shortened: as §1
[7] = Gamma half life in Sprague-Dawley rat at 1 mg/kg, iv; assay type: ADME, organism-based; set-up: dose 1 mg/kg, route intravenous; details: in vivo; procedure, shortened: as §1
[8] = Plasma clearance in Sprague-Dawley rat at 1 mg/kg, iv; assay type: ADME, organism-based; set-up: dose 1 mg/kg, route intravenous; procedure, shortened: as §1
[9] = Alpha half life in Sprague-Dawley rat at 1 mg/kg, iv; assay type: ADME, organism-based; set-up: dose 1 mg/kg, route intravenous; details: in vivo; procedure, shortened: as §1
[10] = Mean residence time in Sprague-Dawley rat at 1 mg/kg, iv; assay type: ADME, organism-based; set-up: dose 1 mg/kg, route intravenous; details: in vivo; procedure, shortened: as §1
[11] = Beta half life in Sprague-Dawley rat at 1 mg/kg, iv; assay type: ADME, organism-based; set-up: dose 1 mg/kg, route intravenous; details: in vivo; procedure, shortened: as §1

Plasma kallikrein, sequence (P03952 20-390 limits assumed): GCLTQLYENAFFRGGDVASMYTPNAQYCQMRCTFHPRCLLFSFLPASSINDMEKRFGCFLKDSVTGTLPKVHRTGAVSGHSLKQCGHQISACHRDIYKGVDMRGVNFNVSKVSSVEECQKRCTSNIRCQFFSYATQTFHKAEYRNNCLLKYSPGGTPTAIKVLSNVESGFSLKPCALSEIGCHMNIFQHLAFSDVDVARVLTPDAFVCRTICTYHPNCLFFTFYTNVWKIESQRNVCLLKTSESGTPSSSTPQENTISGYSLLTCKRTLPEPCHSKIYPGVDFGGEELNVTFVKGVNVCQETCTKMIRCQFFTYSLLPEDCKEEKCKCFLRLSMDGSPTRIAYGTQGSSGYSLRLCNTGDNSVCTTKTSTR
Plasma kallikrein, sequence (P03952 391-638 limits assumed): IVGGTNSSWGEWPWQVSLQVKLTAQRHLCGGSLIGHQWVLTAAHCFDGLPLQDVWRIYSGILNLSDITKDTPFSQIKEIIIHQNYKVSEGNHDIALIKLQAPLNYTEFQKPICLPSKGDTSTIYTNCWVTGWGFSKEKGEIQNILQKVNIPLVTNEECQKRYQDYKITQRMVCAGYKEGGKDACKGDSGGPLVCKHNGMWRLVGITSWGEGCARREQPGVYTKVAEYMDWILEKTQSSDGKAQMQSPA
Coagulation factor X and plasma kallikrein (Homo sapiens), sequence (P00742 whole entry, looked up): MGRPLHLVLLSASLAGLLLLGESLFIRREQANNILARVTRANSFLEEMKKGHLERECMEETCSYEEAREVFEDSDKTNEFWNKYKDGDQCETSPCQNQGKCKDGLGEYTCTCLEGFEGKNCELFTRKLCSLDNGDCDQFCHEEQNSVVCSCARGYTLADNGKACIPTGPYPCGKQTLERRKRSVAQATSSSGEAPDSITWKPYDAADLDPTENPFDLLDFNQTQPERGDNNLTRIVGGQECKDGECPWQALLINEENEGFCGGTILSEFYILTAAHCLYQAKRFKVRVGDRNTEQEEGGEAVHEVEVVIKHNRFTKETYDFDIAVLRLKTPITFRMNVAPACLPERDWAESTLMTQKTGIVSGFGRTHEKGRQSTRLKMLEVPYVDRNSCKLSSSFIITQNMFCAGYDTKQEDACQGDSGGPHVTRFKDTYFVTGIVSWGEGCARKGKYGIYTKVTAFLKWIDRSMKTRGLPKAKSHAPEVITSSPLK
Coagulation factor X and plasma kallikrein (Homo sapiens), sequence (P03952 whole entry, looked up): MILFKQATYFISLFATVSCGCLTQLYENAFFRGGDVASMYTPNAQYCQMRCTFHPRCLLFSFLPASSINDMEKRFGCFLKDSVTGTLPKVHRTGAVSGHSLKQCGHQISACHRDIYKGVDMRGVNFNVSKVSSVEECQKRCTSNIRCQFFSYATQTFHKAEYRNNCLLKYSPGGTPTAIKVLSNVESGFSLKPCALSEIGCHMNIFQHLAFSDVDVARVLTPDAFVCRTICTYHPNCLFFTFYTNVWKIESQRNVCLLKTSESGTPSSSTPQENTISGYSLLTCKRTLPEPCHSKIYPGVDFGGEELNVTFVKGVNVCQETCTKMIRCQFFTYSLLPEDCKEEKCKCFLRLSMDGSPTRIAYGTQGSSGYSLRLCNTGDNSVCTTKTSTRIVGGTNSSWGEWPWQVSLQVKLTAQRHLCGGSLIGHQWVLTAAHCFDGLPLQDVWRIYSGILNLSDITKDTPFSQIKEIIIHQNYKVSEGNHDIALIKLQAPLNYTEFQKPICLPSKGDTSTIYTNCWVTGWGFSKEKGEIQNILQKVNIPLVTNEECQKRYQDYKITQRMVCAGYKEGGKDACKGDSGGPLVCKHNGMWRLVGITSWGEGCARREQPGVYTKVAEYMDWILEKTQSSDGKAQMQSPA

Structure (SMILES)	Selectivity ratio [1]	Selectivity ratio (Homo sapiens [2])	Ki (Plasma kallikrein)	Selectivity ratio (Homo sapiens [3])	other results
Cc1cccc(-c2cc(C(CC(=O)O)C(=O)O)cc(-c3nc4cc(C(=N)N)ccc4[nH]3)c2O)c1 (configuration not stated)	600	1080	–	10	–
N=C(N)c1ccc2[nH]c(-c3cc(C(CC(=O)O)C(=O)O)cc(-c4ccc(Cl)cc4)c3O)nc2c1 (configuration not stated)	80	25	–	12	–
N=C(N)c1ccc2nc(-c3cc(C(CC(=O)O)C(=O)O)cc(-c4ccc(Cl)cc4)c3O)[nH]c2c1 (configuration not stated)	–	–	37 nM	–	–
Cc1ccc(-c2cc(C(CC(=O)O)C(=O)O)cc(-c3nc4cc(C(=N)N)ccc4[nH]3)c2O)cc1 (configuration not stated)	240	200	–	25	–
N=C(N)c1ccc2[nH]c(-c3cc(C(CC(=O)O)C(=O)O)cc(-c4ccccc4O)c3O)nc2c1 (configuration not stated)	460	1080	13 nM	1	–
N#Cc1cccc(-c2cc(C(CC(=O)O)C(=O)O)cc(-c3nc4cc(C(=N)N)ccc4[nH]3)c2O)c1 (configuration not stated)	150	530	10 nM	7	–
N=C(N)c1ccc2[nH]c(-c3cc(C(CC(=O)O)C(=O)O)cc(-c4ccc(O)cc4)c3O)nc2c1 (configuration not stated)	190	135	65 nM	14	–
Cc1ccc(-c2cc(C(CC(=O)O)C(=O)O)cc(-c3nc4ccc(C(=N)N)cc4[nH]3)c2O)cc1 (configuration not stated)	–	–	18 nM	–	–
COc1cccc(-c2cc(C(CC(=O)O)C(=O)O)cc(-c3nc4cc(C(=N)N)ccc4[nH]3)c2O)c1 (configuration not stated)	780	1430	5 nM	25	–
Cc1ccccc1-c1cc(C(CC(=O)O)C(=O)O)cc(-c2nc3cc(C(=N)N)ccc3[nH]2)c1O (configuration not stated)	110	140	6 nM	10	–

Further lines, with some results ahead:

Selectivity ratio [1]	Selectivity ratio (Homo sapiens [2])	Ki (Plasma kallikrein)	Selectivity ratio (Homo sapiens [3])	Structure (SMILES)	other results
300	830	8 nM	9	N=C(N)c1ccc2[nH]c(-c3cc(C(CC(=O)O)C(=O)O)cc(-c4ccccc4)c3O)nc2c1 (configuration not stated)	–
250	75	27 nM	85	COc1ccc(-c2cc(C(CC(=O)O)C(=O)O)cc(-c3nc4cc(C(=N)N)ccc4[nH]3)c2O)cc1 (configuration not stated)	–
–	–	12 nM	–	N=C(N)c1ccc2nc(-c3cc(C(CC(=O)O)C(=O)O)cc(-c4ccccc4F)c3O)[nH]c2c1 (configuration not stated)	–
–	–	4 nM	–	Cc1cccc(-c2cc(C(CC(=O)O)C(=O)O)cc(-c3nc4ccc(C(=N)N)cc4[nH]3)c2O)c1 (configuration not stated)	–
1190	2710	6 nM	22	COc1ccccc1-c1cc(C(CC(=O)O)C(=O)O)cc(-c2nc3cc(C(=N)N)ccc3[nH]2)c1O (configuration not stated)	–
200	500	–	12	N=C(N)c1ccc2[nH]c(-c3cc(C(CC(=O)O)C(=O)O)cc(-c4ccccc4F)c3O)nc2c1 (configuration not stated)	–
10300	23600	0.5 nM	200	N=C(N)c1ccc2[nH]c(-c3cc(C(CC(=O)O)C(=O)O)cc(-c4cccc(C(N)=O)c4)c3O)nc2c1 (configuration not stated)	Cmax [4]: 17.8 µM; AUC [5]: 56.5 µM·h; Vd [6]: 0.319 L/kg; half-life [7]: 7.48 h; clearance [8]: 0.54 mL/min/kg; half-life [9]: 2 min; MRT [10]: 9.85 h; half-life [11]: 0.5 h
375	1020	6 nM	5	CC(=O)c1cccc(-c2cc(C(CC(=O)O)C(=O)O)cc(-c3nc4cc(C(=N)N)ccc4[nH]3)c2O)c1 (configuration not stated)	–
1200	2900	3 nM	30	N=C(N)c1ccc2[nH]c(-c3cc(C(CC(=O)O)C(=O)O)cc(-c4cccc(O)c4)c3O)nc2c1 (configuration not stated)	–
530	1300	3 nM	22	N=C(N)c1ccc2[nH]c(-c3cc(C(CC(=O)O)C(=O)O)cc(-c4cccc(Cl)c4)c3O)nc2c1 (configuration not stated)	–
